Results gathered from unrelated publications.
Each line is one published result; the experiments were not run side by side.
Target: BMP-2-inducible protein kinase (BMP2K, Homo sapiens, UniProt Q9NSY1)

SMILES | observed | method | tested at | remaining binding [%]
COc1cnc(Nc2cccc(S(N)(=O)=O)c2)nc1N1CCN(c2ccccc2)C(=O)C1 | binding | competition with immobilised ligand | 1 µM | 80
Nc1ncc2c(n1)-c1c([nH]c3ccc(C#CC4CC4)cc13)CCCC2 | binding | competition with immobilised ligand | 1 µM | 88
O=C(NCCCN1CCOCC1)c1ccc(Nc2nccc(-c3cc4ccccc4s3)n2)cc1 | binding | competition with immobilised ligand | 1 µM | 0.7
CN(C)c1ncnc(-c2ccc3nc(Nc4cc(CN5CCN(C(=O)CC(F)(F)F)CC5)ccn4)[nH]c3c2)c1Cl | cell-free assay | competition with immobilised ligand | 1 µM | 100
FC(F)(F)Oc1cccc(-c2cnc3ccc(-c4ccncc4)nn23)c1 | binding | competition with immobilised ligand | 5 µM | 8.3
CN(C)c1nccc(-c2cnn3ncccc23)n1 | binding |  | 1 µM | 100
CCC(=O)N[C@@H]1CC[C@H](C(=O)N(C)c2ccc(-c3nc4ccccc4o3)cc2)C1 | cell-free assay | competition with immobilised ligand | 1 µM | 100
CN(c1nccc(-c2cnn3ncccc23)n1)C1CC1 | binding |  | 1 µM | 100
O=C(NCCCN1CCOCC1)c1ccc(Nc2ncc(Cl)c(-c3ccc(Cl)s3)n2)cc1 | binding | competition with immobilised ligand | 1 µM | 0.1
CC1CCCN1c1nccc(-c2cnn3ncccc23)n1 (stereo not shown) | binding |  | 1 µM | 95
O=C(c1ccc(Nc2nccc(-c3cc4ccccc4s3)n2)cc1)N1CCC(N2CCCC2)CC1 | binding | competition with immobilised ligand | 1 µM | 0.5
COc1cc(-c2cn(C3CCc4c(F)cccc4N(CC(F)(F)F)C3=O)nn2)ccc1-n1cnc(C)c1 (stereo not shown) | cell-free assay | competition with immobilised ligand | 1 µM | 100
O=C(NCC1CCOCC1)c1n[nH]cc1NC(=O)c1c(F)cccc1F | binding | competition with immobilised ligand | 1 µM | 81
O=C1NC(c2ccccn2)Sc2ccccc21 (stereo not shown) | cell-free assay | competition with immobilised ligand | 1 µM | 88
N[C@@H]1CCN(c2nccc(-c3cnn4ncccc34)n2)C1 | binding |  | 1 µM | 100
COc1cnc(Nc2cccc(S(N)(=O)=O)c2)nc1N1CCN(c2ccccc2)CC1 | binding | competition with immobilised ligand | 1 µM | 57
Cc1c(C(=O)O)cc(-c2ccc(C3CCNCC3)cc2)c2ccc(-c3ccc(C(F)(F)F)cc3)cc12 | binding | competition with immobilised ligand | 1 µM | 83
C[C@@H]1CCN(c2nccc(-c3cnn4ncccc34)n2)C1 | binding |  | 1 µM | 97
CNC(=O)Nc1ccc2c(c1)CC[C@@]21OC(=O)N(CC(=O)N(Cc2ccc(F)cc2)[C@@H](C)C(F)(F)F)C1=O | cell-free assay | competition with immobilised ligand | 1 µM | 98
F[C@@H]1CCN(c2nccc(-c3cnn4ncccc34)n2)C1 | binding |  | 1 µM | 100
FC(F)(F)c1ccc2c(c1)nc(-c1cccnc1)n2C1CC1 | cell-free assay | competition with immobilised ligand | 1 µM | 100
C[C@@H](c1ccc(-n2cnc3c(N)ncnc32)cc1)N1CCc2nn(C)c(Cc3ccccc3)c2C1=O | binding | competition with immobilised ligand | 0.1 µM | 84
